# Source: PubChem (several laboratories)
# Rpn11 block: Rpn11 (human) deubiquitinase inhibition; O00487; human 26S proteasome, Ub4-pepOG fluorescence polarization; 20S core pre-blocked with epoxomicin; inhibition, % at 20 µM; actives 0.59% (n = 360,000); AID 588493;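 active = inhibition at 20 µM, scaled to each plate's controls, above about 33%, limit read from the data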
# TPT1 inhibitor: blocks Candida albicans tRNA 2'-phosphotransferase; recombinant caTPT1, FP RNA substrate dephosphorylation; inhibition, % at 5 µM; actives 0.81% (n = 300,000);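 active = inhibition above the mean of all tested compounds plus 3 SD, set per screening campaign, cut at about 24% in these data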;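 note: plate controls were DMSO alone for no effect and ferristatin control at 100 nM for full effect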
# Xi reactivation: activators of X-chromosome reactivation in mouse fibroblasts; XiGFP mouse fibroblasts, % GFP-positive cells imaging, 3 d; cells co-treated with 5-aza-dC sensitizer; scaled so ellipticine positive control = 100%; actives 0.055% (n = 360,000); activation, % at 7.58 µM;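 active = mean normalized replicate activation at least 10% and every replicate at or above 10%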;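 note: 0% = median of on-plate neutral control wells and 100% = ellipticine 6 µM median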
#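 Assay system – SV40-immortalized XiGFP fibroblast cells, line 68-5-11 · Buffer or medium – DMEM supplemented with 5-aza-dC as sensitizing agent · Dosing – one concentration, pinned · Benchmarks – positive control ellipticine, 6 µM final · Times – 3 days compound exposure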
# HNF4A DNA FP: change in binding of human HNF4 alpha to DNA. P41235. HNF4a-FITC DNA binding, fluorescence polarization, 1 h. activity change, % at 10 µM. actives 0.3% (n = 360,000). AID 1224865; in the data active = activity change above about 30%, passing the limit was not always enough
# aDG glyco act: increases alpha dystroglycan glycosylation; Pro5-aDG cells, alpha-DG glycosylation AlphaScreen (IIH6); 0% Pro5, 100% B10-LARGE cell signal; activation, % at 10 µM; actives 0.22% (n = 360,000);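 active = activation of at least 8% versus controls, or a plate z-score of at least 8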;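 note: Pro5 are CHO cells carrying HIG-tagged alpha-DG that lacks glycosylation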
# CSN inh: blocks human CSN-mediated cullin deneddylation | inhibition, % at 12.5 µM | Purified CSN, SCF-Nedd8-OG deneddylation, fluorescence polarization | actives 0.38% (n = 360,000) | Q92905;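 active = pattern-corrected inhibition above about 35%, with an unprinted fluorescence ratio check between 0.5 and 1.5, limit read from the data, passing the limit was not always enough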;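 note: 0% = enzyme with substrate and 100% = substrate without enzyme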
# Target sequence (Q92905 whole entry, looked up, one chain of several): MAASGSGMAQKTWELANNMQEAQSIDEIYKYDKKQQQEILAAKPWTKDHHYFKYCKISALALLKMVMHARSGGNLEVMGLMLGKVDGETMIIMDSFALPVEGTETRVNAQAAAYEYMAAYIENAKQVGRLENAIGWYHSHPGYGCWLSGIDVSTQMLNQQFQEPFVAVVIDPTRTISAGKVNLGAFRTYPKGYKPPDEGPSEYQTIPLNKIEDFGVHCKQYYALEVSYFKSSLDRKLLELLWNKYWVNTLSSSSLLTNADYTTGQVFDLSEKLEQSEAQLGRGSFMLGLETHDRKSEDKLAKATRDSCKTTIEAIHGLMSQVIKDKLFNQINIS
#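 Test system: Human Csn5 produced in HEK293T cells | Compound: 12.5 µM single point | Times: 90 min, room temperature | Signal: Fluorescence polarization readout | Read-out basis: % inhibition of substrate cleavage by Csn5 | Controls: no-enzyme wells high, enzyme-with-substrate wells low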
# HNF4a DNA conf: change in binding of human HNF4 alpha to DNA, retest | shares compounds with HNF4A DNA FP | HNF4A-FITC DNA binding, fluorescence polarization, 1 h | activity change, % at 12.5 µM | actives 99% (n = 210); call rule not given here
# The depositor's hits bear a star; x = no result shown. Most compounds without a hit are left out; they make up all but 1.3% or so of the library.
SMILES,Rpn11 block,TPT1 inhibitor,Xi reactivation,HNF4A DNA FP,aDG glyco act,CSN inh,HNF4a DNA conf
COc1ccc(/C=N/NC(=O)c2ccccc2OC)cc1COc1ccccc1[N+](=O)[O-],9,-3,0,83*,0,101*,60*
Cn1nc(CC(=O)Nc2ccc3c(c2)OCCO3)c2ccccc2c1=O,4,-4,x,0,6,4,x
COc1ccccc1CNC(=O)C[C@@H]1C[C@@H]2c3cc(NS(C)(=O)=O)ccc3O[C@@H]2[C@@H](CO)O1,x,x,0,x,x,x,x
O=C1NN(c2ccccc2)C(=O)/C1=C/c1ccc(-c2ccc(Cl)c(C(=O)O)c2)o1,-1,x,0,-25,0,28,x
O=C1CC(=O)N(C2CCCCC2)C(=O)N1c1ccccc1S(=O)(=O)Oc1ccccc1,x,x,0,65*,0,24,41*
CN(C)c1ccc(/C=N/NC(=O)c2cc(-c3ccc4c(c3)OCO4)n[nH]2)cc1,x,-2,1,47*,0,42*,59*
CCOc1ccc(CNC(=O)C2CCN(c3nnc(C)c4c(C)n(-c5ccc(C)cc5)nc34)CC2)cc1,x,14,0,45*,2,34,50*
O=C(N/N=C\C=C\c1ccc(Br)cc1)c1ccc2c(c1)OCO2,116*,0,0,50*,0,49*,62*
CCOC(=O)C1=CCC(c2ccccc2)N(S(=O)(=O)c2ccccc2[N+](=O)[O-])C1 (stereo unspecified),-5,x,0,0,0,-4,x
O=C(C[C@@H]1CC[C@@H]2[C@H](COC[C@H](O)CN2S(=O)(=O)c2ccccc2)O1)N[C@@H]1CCN(Cc2ccccc2)C1,x,x,0,x,x,x,x
